Assays:
B16 cells = assay: Cell cycle assay by flow cytometry; format: cell-based, mouse; conditions: 50 nM (calculated by free DM1), 12 h
MCF-7 cells = assay: Cell cycle assay by flow cytometry; format: cell-based, human; conditions: 50 nM (calculated by free DM1), 12 h
HUVEC cells = assay: Cell cycle assay by flow cytometry; format: cell-based, human; conditions: 50 nM (calculated by free DM1), 12 h
[1] = In vivo safety examination; set-up: species or system C57BL/6 mice
Outline: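 This used the B16 s.c. model in C57BL/6 mice with tail-vein dosing in saline. Body weight was recorded every other day. On day 25 after implantation, 500 μL of blood was taken without heparin and centrifuged (4000 rpm, 5 min); ALT and AST were measured in serum. 20 μL of peripheral blood went for WBC, RBC and platelet counts by autoanalyzer. Heart, liver, spleen, kidney and lung were formalin-fixed, paraffin-embedded, cut at 5 μm and H&E-stained for light microscopy.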

COc1cc2cc(c1Cl)N(C)C(=O)C[C@H](OC(=O)[C@H](C)N(C)C(=O)CCS)[C@]1(C)O[C@H]1[C@H](C)[C@@H]1C[C@@](O)(NC(=O)O1)[C@H](OC)/C=C/C=C(\C)C2 [DM1, Maytansinoid DM1]
percentage of cells in G2/M phase (B16 cells): 58.26% | percentage of cells in G2/M phase (MCF-7 cells): 57.18% | percentage of cells in G2/M phase (HUVEC cells): 42.23% | body weight change versus saline ([1]; B16 tumor-bearing C57BL/6 mice, 400 μg/kg DM1 i.v. every other day x5, n=6): significant body weight loss | H&E histology of major organs (heart, liver, spleen, lung, kidney) ([1]; end of test, 200×): severer organic damages | count of white blood cells (WBC) ([1]; peripheral blood at the end of test, n=6, compared with the normal value): decreased the count | liver function, circulating ALT and AST ([1]; serum on day 25, n=6): obvious hepatic cytolysis

— PMC5595133 (Theranostics, 2017)
